Source: paper PMC8014925 (ACS Omega, 2021)

Assays:
[1] = system: β-glucuronidase; assay: β-Glucuronidase inhibition assay; format: biochemical, H. pomatia; settings: for reversibility of inhibition of β-glucuronidase: enzyme activity vs enzyme concentration at four inhibitor concentrations
In short: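 H. pomatia β-glucuronidase (type H-1), stock 10 U/mL in 0.5 M Tris-HCl pH 7.0. Incubated 1 h at 37 °C in 0.1 M phosphate buffer pH 7.0 with pNPG (5 mM stock) and test compound or water control. Stopped with 0.5 M NaOH; pNP read at 400 nm. Final H2O2 1–10,000 μM; NaClO and PAA 1–1000 μM. Triplicates; % inhibition relative to control without test compound.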

[2] = system: arylsulfatase; assay: Arylsulfatase inhibition assay; format: biochemical, Helix pomatia; settings: for type of inhibition of arylsulfatase: Lineweaver–Burk plot; for reversibility of inhibition of arylsulfatase: enzyme activity vs enzyme concentration at four inhibitor concentrations
[3] = system: estrogenic potency; settings: cited from earlier work

CC(=O)OO [PAA, peracetic acid]
type of inhibition of β-glucuronidase ([1]; Lineweaver–Burk plot): noncompetitive
reversibility of inhibition of β-glucuronidase [1]: reversible
maximum inhibition degree on β-glucuronidase ([1]; pH 7.0, tested up to 1000 μM): about 60%
type of inhibition of arylsulfatase [2]: noncompetitive
reversibility of inhibition of arylsulfatase [2]: reversible
inhibition of arylsulfatase at pH 8 (in words) ([2]; pH 8, concentration below 1 mM): nearly no inhibition

[Cd] [cadmium]
estrogenic potency (in words) [3]: no estrogenic potency at all

OCl [hypochlorite]
reversibility of inhibition of β-glucuronidase [1]: irreversible
reversibility of inhibition of arylsulfatase [2]: irreversible
IC50 ([2]; read-out: IC50 on arylsulfatase at pH 5.0, pH 5.0): 7.64 ± 0.61 µM

OO [H2O2, hydrogen peroxide]
inhibition on β-glucuronidase (in words) ([1]; pH 7.0, tested 1-10,000 μM): no inhibition
type of inhibition of arylsulfatase [2]: competitive
reversibility of inhibition of arylsulfatase [2]: reversible
inhibition of arylsulfatase under weak alkaline condition (in words) ([2]; pH 8): reduced inhibition
differences in the inhibition of arylsulfatase across pH (in words) ([2]; pH range of 5–7): no significant differences

CCCCC(CC)COC(=O)c1ccccc1C(=O)OCC(CC)CCCC (stereo not shown) [DEHP, di-2-(ethylhexyl) phthalate]
estrogenic potency [3]: 10^–7
